Data on twelve molecules can be found in ChEMBL document CHEMBL4354817, “4-(3-Aminoazetidin-1-yl)pyrimidin-2-amines as High-Affinity Non-imidazole Histamine H3 Receptor Agonists with in Vivo Central Nervous System Activity” (J Med Chem, 2019).

Molecules are shown by their SMILES.

Assay [1] has as its target T1, Histamine H3 receptor (Homo sapiens, UniProt Q9Y5N1). Put plainly: Displacement of [3H]NAMH from human H3R expressed in HEK293T cells incubated for 2 hrs by microbeta scintillation counting analysis. In kind it is cell-based. A digest of the protocol: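 Homogenates of HEK293T cells transiently expressing hH3R or mH3R, harvested 48 h post-transfection, incubated with 2 nM [3H]NAMH and increasing unlabeled ligand in 50 mM Tris–HCl pH 7.4, 2 h at 25 °C. Rapid filtration over 0.5% PEI-coated GF/C filters, scintillation counting. One-site fit; IC50 converted to pKi by Cheng–Prusoff; three experiments in triplicate.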

Assay [2] concerns the target T1, Histamine H3 receptor. Put plainly: Intrinsic activity at human H3R expressed on HEK293T cells assessed as activation of forskolin-induced CRE-driven luciferase activity co-incubated with forskolin for 6 hrs and measured after 30 mins by CRE-luciferase reporter gene assay relative to histamine. In kind it is functional. The essentials: (§1)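 HEK293T cells transiently transfected (PEI method) in suspension with receptor cDNA (1000 ng), CRE-luciferase (2500 ng) and empty pcDEF3; 50.000 cells/well on poly-L-lysine, grown 24 h. Stimulated with increasing ligand concentrations plus 1 μM forskolin, 37 °C, 5% CO2, 6 h. Luciferase reagent (ATP, D-luciferin) added, luminescence read after 30 min at 37 °C. Nonlinear regression; α relative to histamine; three experiments in triplicate.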

The target in assay [3] is T1, Histamine H3 receptor. Put plainly: Agonist activity at human H3R expressed on HEK293T cells assessed as inhibition of forskolin-induced CRE-driven luciferase activity co-incubated with forskolin for 6 hrs and measured after 30 mins by CRE-luciferase reporter gene assay. The assay is classed as functional. A digest of the protocol: as §1
Assay [4] addresses T1, Histamine H3 receptor. The assay is described as follows: Displacement of [3H]-N-alpha-methylhistamine from human histamine H3 receptor expressed in CHO cells incubated for 40 min by liquid scintillation counting analysis. In kind it is cell-based.
The target in assay [5] is T1, Histamine H3 receptor. Put plainly: Agonist activity at recombinant human H3R expressed on cells incubated for 60 mins by [35S]GTPgammaS binding assay. In kind it is functional.

T1 sequence (Q9Y5N1 whole entry): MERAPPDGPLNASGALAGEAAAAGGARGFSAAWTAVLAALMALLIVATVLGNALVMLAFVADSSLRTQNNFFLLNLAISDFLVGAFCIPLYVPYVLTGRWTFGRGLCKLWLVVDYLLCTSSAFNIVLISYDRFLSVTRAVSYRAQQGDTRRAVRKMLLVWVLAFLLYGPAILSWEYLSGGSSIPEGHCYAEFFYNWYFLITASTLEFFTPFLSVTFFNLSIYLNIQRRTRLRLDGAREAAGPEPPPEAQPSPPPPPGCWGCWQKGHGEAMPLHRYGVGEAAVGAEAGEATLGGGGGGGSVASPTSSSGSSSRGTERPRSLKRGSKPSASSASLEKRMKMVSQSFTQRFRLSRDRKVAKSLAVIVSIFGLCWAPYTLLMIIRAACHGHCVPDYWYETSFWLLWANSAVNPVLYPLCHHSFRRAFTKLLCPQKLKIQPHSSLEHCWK

Take `CC(C)NC1CN(c2ccnc(N)n2)C1`: in assay [1], the Ki was 39.8 nM. Further, in assay [2], the Intrinsic activity was 1.2. For the same molecule, the concentration for a half-maximal effect (EC50) in assay [3] was 3.16 nM.

Molecule `CC(C)c1cc(N2CC(N)C2)nc(N)n1` gave a Ki in assay [1] of 200 nM. In assay [2], the Intrinsic activity was found to be 0.7. Moreover, the EC50 in assay [3] was 79.4 nM.

On to `CCNC1CN(c2cc(C)nc(N)n2)C1`, for which affinity in assay [1] was put at a Ki of 79.4 nM. In addition, the Intrinsic activity in assay [2] was found to be 1. The EC50 in assay [3] was 12.6 nM.

In assay [1], `CCCCNC1CN(c2ccnc(N)n2)C1` had a Ki of 15.8 nM. The Intrinsic activity in assay [2] is 1.2. The EC50 in assay [3] was 0.794 nM.

The molecule `CCNC1CN(c2cc(CC)nc(N)n2)C1` showed a Ki in assay [1] of 126 nM. Also, the Intrinsic activity in assay [2] is 0.9. The EC50 in assay [3] is 31.6 nM.

In the case of `Cc1cc(N2CC(N)C2)nc(N)n1`, the affinity in assay [1] corresponds to a Ki of 50.1 nM. Moreover, in assay [2], the Intrinsic activity worked out at 0.9. In assay [3], the EC50 was 15.8 nM.

As to `Cc1cc(N2CC(N(C)C)C2)nc(N)n1`, the Ki in assay [1] was 316 nM. For the same molecule, the Intrinsic activity in assay [2] turned out to be 0.9. Moreover, the EC50 in assay [3] was 39.8 nM.

For the molecule `CNC1CN(c2ccnc(N)n2)C1`, in assay [1], the affinity, expressed as Ki, was 6.31 nM. Moreover, the Intrinsic activity in assay [2] was determined as 1.1. For the same molecule, the EC50 in assay [3] was 1.26 nM.

Take `CCc1cc(N2CC(N(C)C)C2)nc(N)n1`: the Ki in assay [1] was 251 nM. Besides, the Intrinsic activity in assay [2] amounted to 0.8. Moreover, the EC50 in assay [3] was 63.1 nM.

In assay [1], `CN(C)C1CN(c2ccnc(N)n2)C1` had a Ki of 50.1 nM. For the same molecule, the Intrinsic activity in assay [2] turned out to be 1. The EC50 in assay [3] was 3.98 nM.

In assay [1], `CCc1cc(N2CC(NC)C2)nc(N)n1` showed a Ki of 50.1 nM. Moreover, in assay [2], the Intrinsic activity was 0.8. Further, the EC50 in assay [3] is 25.1 nM.

The molecule `CCCCC(=O)O[C@H]1C[C@@H]2C[C@H]3[C@](NC)(CN2[C@@H](C)C1)C[C@]1(C(=O)Nc2c(C(=O)[C@H]4OC4(C)C)cccc21)[C@]3(C)C=O` gave a Ki in assay [4] of 50.1 nM. The EC50 in assay [5] was 126 nM.
